Consider five compounds from ChEMBL document CHEMBL4373700, “Synthesis and Structure-Activity Relationship Correlations of Gnidimacrin Derivatives as Potent HIV-1 Inhibitors and HIV Latency Reversing Agents” (J Med Chem, 2019).

Active and inactive are the calls of the source. The rule behind the calls is not given here.

As a reminder, the EC50 is the midpoint of the concentration-response curve. The IC50 is the concentration that inhibits the measured activity by half. The term CC50 denotes the concentration at which the toxic effect on the cells reaches its halfway point. Low values mean harm at low concentration, high ones better tolerance by the cells. Usually inhibition stands for how much of the control response was suppressed. As usually defined, the IC90 is the concentration needed for an effect of 90%.

Series [1] has as its target Protein kinase C (PKC). Nature of the series: Agonist activity at Protein kinase C in human U1 cells infected with HIV-1 NL4-3 assessed as induction of HIV-1 p24 production after 72 hrs by ELISA. The series is classed as cell-based. The essentials: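 Latency model: U1 cells (2 × 10^5 cells/mL) incubated with a range of compound concentrations at 37 °C for 72 h. p24 in the supernatant measured by ELISA. EC50 is the concentration giving 50% of maximal p24 induction, from nonlinear regression.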
For orientation: ELISA stands for enzyme-linked immunosorbent assay.

The target of series [2] is Protein kinase C beta type (Homo sapiens) (UniProt P05771). Nature of the series: Agonist activity at Protein kinase C beta in human MT4 cells infected with HIV-1 NL4-3 assessed as inhibition of viral replication at 0.6 nM measured on day 3 post-infection in presence of PKCbeta antagonist enzastaurin by Nano-Glo luciferase assay. The series is classed as cell-based. The essentials:
(§1)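 Multicycle replication: MT4 cells (1 × 10^5 cells/mL) infected with HIV-1 NL4-3 NanoLuc-sec, 50 TCID50/well, with 0.6 nM or 2 nM PKC agonist, with or without enzastaurin at 0, 1/3 or 1 μM. Supernatant luciferase (Nano-Glo) read on day 3 post infection. Replication expressed relative to the no-compound control (100%). Duplicate assay.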

The nature of series [3]: Half-life in Sprague-Dawley rat plasma at 0.05 mM measured up to 24 hrs by LCMS analysis. The following applies: 50 µM. The series is classed as ADME, cell-free. The essentials:
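Sprague Dawley rat plasma (sodium heparin) prewarmed 10 min at 37 °C. Compound added from 5 mM DMSO stock to a final 0.05 mM. Samples taken at 0, 0.5, 1, 2, 4, 6, 10 and 24 h, deproteinized with 2 volumes MeOH, centrifuged and filtered. Analysis by LCMS (C18, isocratic, ESI). Mean of three independent experiments.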

Series [4] in a line: Agonist activity at Protein kinase C in human MT4 cells infected with HIV-1 NL4-3 assessed as inhibition of viral replication measured on day 3 post-infection by Nano-Glo luciferase assay.
The subject of series [5] is MT4. Nature of the series: Cytotoxicity against human MT4 cells measured after 3 days by CytoTox-Glo assay. Type of series: cell-based. The following applies: mt4, 72 h. A digest of the protocol:
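MT4 cells cultured with a range of compound concentrations for 3 days. Viability by CytoTox-Glo, run per the manufacturer's protocol. CC50 is the concentration causing a 50% drop in viability.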

Series [6] concerns the target Protein kinase C beta type (Homo sapiens) (UniProt P05771). Nature of the series: Agonist activity at Protein kinase C beta in human MT4 cells infected with HIV-1 NL4-3 assessed as inhibition of viral replication at 0.6 nM measured on day 3 post-infection by Nano-Glo luciferase assay relative to control. The series is classed as cell-based. The essentials: as §1
Series [7] has the same target. Nature of the series: Agonist activity at Protein kinase C beta in human MT4 cells infected with HIV-1 NL4-3 assessed as inhibition of viral replication at 2 nM measured on day 3 post-infection in presence of PKCbeta antagonist enzastaurin by Nano-Glo luciferase assay. The series is classed as cell-based. A digest of the protocol:
as §1

For series [8], the system named is Human immunodeficiency virus 1. Nature of the series: Antiviral activity against HIV 1 NL4-3 infected in human MT4 cells assessed as inhibition of replication treated 48 hrs post infection and measured on day 4 post infection by ELISA. The series is classed as functional. The following applies: Human immunodeficiency virus 1, NL4-3, MT4.

Chain of Protein kinase C beta type (Homo sapiens) (P05771 2-671 limits assumed): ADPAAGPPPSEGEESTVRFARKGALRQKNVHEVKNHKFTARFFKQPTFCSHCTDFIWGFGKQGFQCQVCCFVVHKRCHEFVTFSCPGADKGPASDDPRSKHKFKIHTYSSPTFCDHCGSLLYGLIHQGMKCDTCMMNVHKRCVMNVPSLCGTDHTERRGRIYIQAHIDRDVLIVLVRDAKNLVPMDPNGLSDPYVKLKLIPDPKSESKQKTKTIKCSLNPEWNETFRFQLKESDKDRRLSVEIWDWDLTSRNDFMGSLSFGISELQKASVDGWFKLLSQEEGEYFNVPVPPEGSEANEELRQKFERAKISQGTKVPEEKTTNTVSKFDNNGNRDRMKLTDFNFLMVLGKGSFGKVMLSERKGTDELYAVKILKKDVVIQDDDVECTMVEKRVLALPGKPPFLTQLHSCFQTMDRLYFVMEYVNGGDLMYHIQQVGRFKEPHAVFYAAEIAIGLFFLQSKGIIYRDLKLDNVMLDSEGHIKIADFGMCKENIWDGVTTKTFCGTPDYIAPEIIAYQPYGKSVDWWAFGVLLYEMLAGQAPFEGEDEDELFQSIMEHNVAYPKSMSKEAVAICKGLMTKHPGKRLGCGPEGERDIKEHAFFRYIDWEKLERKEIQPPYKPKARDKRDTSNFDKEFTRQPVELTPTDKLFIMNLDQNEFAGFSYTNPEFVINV

In the case of `C=C(C)[C@]12C[C@@H](COC(=O)c3ccccc3)[C@@]34OC5(O[C@@H]1[C@@H]3[C@@H]1O[C@]1(CO)[C@@H](O)[C@@]1(O)[C@H]4[C@H]([C@H](C)[C@@H]1OC(=O)c1ccccc1)[C@H](C)CCCCCC[C@H]5O)O2`, the EC50 in series [1] was found to be 0.19 nM. The result in series [2] was inactive. This compound also came in with a t1/2 in series [3] of 21.77 h. Moreover, in series [4], the concentration for half-maximal inhibition (IC50) was determined as 0.13 nM. The same compound returned a CC50 in series [5] above 1 nM. Further, the inhibition in series [6] was 90%.
As for `C=C(C)[C@]12C[C@@H](COC(=O)c3ccccc3)[C@@]34OC5(O[C@@H]1[C@@H]3[C@@H]1O[C@]1(CO)[C@@H](O)[C@@]1(O)[C@H]4[C@H]([C@H](C)[C@@H]1OC(=O)c1ccccc1)[C@H](C)CCCCCCC5=O)O2`, the 50% effective concentration (EC50) in series [1] came to 0.6 nM. In series [3], this compound returned a t1/2 of 21.65 h. Besides, in series [4], the IC50 is reported as 0.14 nM. In series [5], this compound displayed a CC50 above 1 nM.
In series [3], `C=C(C)[C@]12C[C@@H](COC(=O)c3ccccc3)[C@@]34OC5(O[C@@H]1[C@@H]3[C@@H]1O[C@]1(CO)[C@@H](O)[C@@]1(O)[C@H]4[C@H]([C@H](C)[C@@H]1OC(=O)c1ccc3ccccc3c1)[C@H](C)CCCCCC[C@H]5O)O2` returned a t1/2 of 26.17 h. The half-maximal inhibitory concentration (IC50) in series [4] was 0.15 nM. This compound also had a half-maximal cytotoxic concentration (CC50) in series [5] above 1 nM.
`C=C(C)[C@]12C[C@@H](COC(=O)c3ccccc3)[C@@]34OC5(O[C@@H]1[C@@H]3[C@@H]1O[C@]1(CO)[C@@H](O)[C@@]1(O)[C@H]4[C@H]([C@H](C)[C@@H]1OC(=O)c1ccncc1)[C@H](C)CCCCCC[C@H]5O)O2`: the EC50 in series [1] came out at 0.55 nM. Also, the outcome in series [7] was inactive. In addition, the IC50 in series [4] worked out at 0.36 nM. The CC50 in series [5] is above 1 nM.
Turning to `C=C(C)[C@]12C[C@@H](COC(C)=O)[C@@]34OC5(O[C@@H]1[C@@H]3[C@@H]1O[C@]1(CO)[C@@H](O)[C@@]1(O)[C@H]4[C@H]([C@H](C)[C@@H]1OC(=O)c1ccccc1)[C@H](C)CCCCCC[C@H]5O)O2`, the 90% effect concentration (IC90) in series [8] came out at 0.4 nM.
